{"data": "Experimental data pooled from the literature", "note": "Each line is one published result; the experiments were not run side by side. pIC50: −log10 of the molar value."}
{"SMILES": "Cn1cc(-c2nc(N3CCC(c4ccccn4)C3)c3ccccc3n2)cn1 (stereo not drawn)", "organism": "Trypanosoma cruzi", "assay": "parasite growth, imaging", "system": "U2OS", "conditions": "intracellular, amastigote", "measurement": "pIC50", "value": 5.59}
{"SMILES": "CC1=NN(CNC(=O)c2ccccn2)C(=O)C1=NNn1c(-c2ccccc2)nc2ccccc2c1=O", "organism": "Monascus purpureus", "assay": "microbial growth, broth dilution", "measurement": "MIC", "value": "104 µM"}
{"SMILES": "CCOC(=O)c1c(NC(=O)c2cc(C(F)(F)F)cc(C(F)(F)F)c2)sc2c1CCN(C(=O)OC(C)(C)C)C2", "organism": "Mycobacterium tuberculosis", "assay": "microbial growth, resazurin", "system": "H37RV", "conditions": "7 days", "measurement": "MIC", "value": "> 100 µM"}
{"SMILES": "CC(C)(C)c1nc(N2CCCCC2)c2ccccc2n1", "organism": "Trypanosoma cruzi", "assay": "parasite growth, imaging", "system": "U2OS", "conditions": "intracellular, amastigote", "measurement": "pIC50", "value": 4.67}
{"SMILES": "CCOC(=O)c1c(NC(=O)c2c(F)c(F)c(F)c(F)c2F)sc2c1CCN(CC)C2", "organism": "Mycobacterium tuberculosis", "assay": "microbial killing", "system": "H37RV", "conditions": "21 days", "measurement": "MBC", "value": "< 5 µM"}
{"SMILES": "CC1=NN(CNC(=O)c2ccccc2)C(=O)C1=NNn1c(-c2ccccc2)nc2ccccc2c1=O", "organism": "Monascus purpureus", "assay": "microbial growth, broth dilution", "measurement": "MIC", "value": "104 µM"}
{"SMILES": "CCCCNC(=O)c1c(N)sc2c1CCCC2", "organism": "Mycobacterium tuberculosis", "assay": "microbial growth, resazurin", "system": "H37RV", "measurement": "MIC", "value": "> 300 µM"}
{"SMILES": "CC1=NN(CNc2c(O)c(S(=O)(=O)O)cc3ccccc23)C(=O)C1=NNn1c(-c2ccccc2)nc2ccccc2c1=O", "organism": "Monascus purpureus", "assay": "microbial growth, broth dilution", "measurement": "MIC", "value": "41.8 µM"}
{"SMILES": "CCOC(=O)c1cc(-c2ccccc2)sc1NC(=O)c1c(F)c(F)c(F)c(F)c1F", "organism": "Mycobacterium tuberculosis", "assay": "microbial growth, resazurin", "system": "H37RV", "measurement": "MIC", "value": "> 200 µM"}
{"SMILES": "COc1ccccc1-c1nc(N2CCC(c3ccccn3)C2)c2ccccc2n1 (stereo not drawn)", "organism": "Trypanosoma cruzi", "assay": "parasite growth, imaging", "system": "U2OS", "conditions": "intracellular, amastigote", "measurement": "pIC50", "value": 6.04}
{"SMILES": "CCN1CCc2c(sc(N)c2C(=O)NCc2ccccc2OC)C1", "organism": "Mycobacterium tuberculosis", "assay": "microbial growth, resazurin", "system": "H37RV", "measurement": "MIC", "value": "> 200 µM"}
{"SMILES": "[H]/N=C(/N)N[C@H]1[C@H](O)[C@@H](O)[C@H](O[C@@H]2O[C@@H](C)[C@](O)(C=O)[C@H]2O[C@@H]2O[C@@H](CO)[C@H](O)[C@@H](O)[C@@H]2NC)[C@@H](N/C(N)=N\\[H])[C@@H]1O", "organism": "Mycobacterium tuberculosis", "assay": "microbial growth, disc diffusion", "system": "ATCC25177", "conditions": "10 µg/disc, 12 days", "measurement": "inhibition zone", "value": "40 mm"}
{"SMILES": "Cc1ccc2nc(-c3ccc(F)c(F)c3)c(CN3CCN(C4CCCCC4)CC3)n2c1", "organism": "Trypanosoma cruzi", "assay": "parasite growth", "system": "TULAHUEN", "conditions": "6 days, intracellular, amastigote", "measurement": "EC90", "value": "> 5 µM"}
{"SMILES": "N#Cc1cccc(-c2nc(N3CCC(c4ccccn4)C3)c3ccccc3n2)c1 (stereo not drawn)", "organism": "Trypanosoma cruzi", "assay": "parasite growth, imaging", "system": "U2OS", "conditions": "intracellular, amastigote", "measurement": "pIC50", "value": 5.16}
{"SMILES": "Cc1cc2nccc(-c3cccnc3)c2c(C)c1-c1ccc(CN2CCOCC2)cc1", "organism": "Mycobacterium tuberculosis", "assay": "microbial growth", "system": "H37RV", "measurement": "MIC90", "value": "5 µM"}
{"SMILES": "O=C1NN=C(N=Cc2ccccc2O)C1=NNn1c(-c2ccccc2)nc2ccccc2c1=O", "organism": "Monascus purpureus", "assay": "microbial growth, broth dilution", "measurement": "MIC", "value": "111 µM"}
{"SMILES": "CCOC(=O)c1c(NC(=O)c2ccccc2)sc2c1CCN(C(=O)OC(C)(C)C)C2", "organism": "Mycobacterium tuberculosis", "assay": "microbial growth, resazurin", "system": "H37RV", "measurement": "MIC", "value": "> 200 µM"}
{"SMILES": "c1ccc(CNc2nc(-c3ccccn3)nc3ccccc23)cc1", "organism": "Trypanosoma cruzi", "assay": "parasite growth, imaging", "system": "U2OS", "conditions": "intracellular, amastigote", "measurement": "pIC50", "value": 5.85}
{"SMILES": "COc1ccccc1CNC(=O)c1c(N)sc2c1CCCC2", "organism": "Mycobacterium tuberculosis", "assay": "microbial growth, resazurin", "system": "H37RV", "measurement": "MIC", "value": "316 µM"}
{"SMILES": "O=C(N[C@@H](Cc1ccccc1)C(=O)c1nc2ccccc2s1)[C@H](Cc1ccccc1)NC(=O)N1CCOCC1", "organism": "Trypanosoma cruzi", "assay": "parasite growth", "system": "TULAHUEN", "conditions": "intracellular, amastigote", "measurement": "pIC50", "value": 4.76}
{"SMILES": "c1ccc(-c2nc(N3CCC(c4ccccn4)C3)c3ccccc3n2)cc1 (stereo not drawn)", "organism": "Trypanosoma cruzi", "assay": "parasite growth, imaging", "system": "U2OS", "conditions": "intracellular, amastigote", "measurement": "pIC50", "value": 5.32}
{"SMILES": "Cc1cc2nc(C(=O)N3CCNCC3)cc(-c3ccccc3Cl)c2c(C)c1-c1ccncc1", "organism": "Mycobacterium tuberculosis", "assay": "microbial growth", "system": "H37RV", "measurement": "MIC90", "value": "10 µM"}
{"SMILES": "COc1ccc(Nc2nc(-c3cccs3)nc3ccccc23)cc1", "organism": "Trypanosoma cruzi", "assay": "parasite growth, imaging", "system": "U2OS", "conditions": "intracellular, amastigote", "measurement": "pIC50", "value": 5.23}
{"SMILES": "CC1(C)S[C@@H]2[C@H](NC(=O)[C@H](N)c3ccccc3)C(=O)N2[C@H]1C(=O)O", "organism": "Plesiomonas shigelloides", "assay": "microbial growth, agar dilution", "conditions": "26.93 µM", "measurement": "inhibition", "value": "100%"}
